What was measured:
CCRF-CEM [1] = test: Inhibition of human T-lymphoblast CEM cell (ATCC) proliferation; At this concentration no inhibition was observed; format: functional, cell-based
[2] = target: T1, Inosine-5'-monophosphate dehydrogenase 2 (Homo sapiens, UniProt P12268); test: Inhibitory activity of compound was evaluated against the Inosine-5'-monophosphate dehydrogenase 2
In short: (§1)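 Human type II IMPDH expressed in and purified from E. coli, used at 40 nM. Buffer was 0.1 M Tris, 0.1 M KCl, 3 mM EDTA pH 8.0 with 2 mM DTT and 400 µM IMP. Compounds were added from DMSO (final 2.5%), and the reaction was started with NAD (final 400 µM). After 2 h at 25 °C, NADH absorbance was read at 340 nm. IC50 was taken from a four-parameter logistic fit.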

CCRF-CEM [3] = test: The human T-lymphoblast CEM cell (ATCC) proliferation inhibitory activity was determined; format: functional, cell-based
In short: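 CEM human T-lymphoblasts were grown in RPMI 1640 with 10% heat-inactivated FBS and penicillin/streptomycin, then seeded at 3000 cells/well with 0.5% DMSO. Compounds were tested in triplicate, top final concentration 10 uM, in 3-fold serial dilutions, for 72 h at 5% CO2. Viability was read by Alamar Blue (10% v/v, final 5 h), fluorescence ex/em 530/590 nm.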

[4] = target: T1, Inosine-5'-monophosphate dehydrogenase 2; test: Inhibitory activity of compound was evaluated against the inosine monophosphate dehydrogenase -II (IMPDH-II) enzyme; in short: as §1
[5] = target: Inosine-5'-monophosphate dehydrogenase 1 (Homo sapiens, UniProt P20839); test: Inhibitory activity of compound was evaluated against the Inosine-5'-monophosphate dehydrogenase 1
Sequence of Inosine-5'-monophosphate dehydrogenase 1 (P20839 whole entry): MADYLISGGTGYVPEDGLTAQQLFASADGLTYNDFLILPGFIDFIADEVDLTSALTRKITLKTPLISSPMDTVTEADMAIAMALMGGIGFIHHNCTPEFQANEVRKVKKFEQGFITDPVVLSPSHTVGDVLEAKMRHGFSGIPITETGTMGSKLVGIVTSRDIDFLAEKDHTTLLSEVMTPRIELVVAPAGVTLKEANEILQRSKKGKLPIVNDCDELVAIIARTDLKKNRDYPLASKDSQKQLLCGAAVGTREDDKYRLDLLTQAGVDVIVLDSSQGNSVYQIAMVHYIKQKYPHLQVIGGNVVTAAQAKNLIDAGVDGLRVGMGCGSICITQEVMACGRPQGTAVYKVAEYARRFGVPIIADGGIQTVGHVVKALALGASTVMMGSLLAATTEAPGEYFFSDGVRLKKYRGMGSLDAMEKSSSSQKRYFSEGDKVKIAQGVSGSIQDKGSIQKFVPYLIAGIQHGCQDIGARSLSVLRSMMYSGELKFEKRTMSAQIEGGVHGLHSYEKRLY

Compound | IC50 (CCRF-CEM [1]) | IC50 [2] | IC50 (CCRF-CEM [3]) | IC50 [4] | IC50 [5]
COc1cc(NC(=O)c2cccs2)ccc1-c1cnco1 | > 1000 nM | 810 nM | – | – | –
COc1cc(NC(=O)/C=C/c2ccccc2C)ccc1-c1cnco1 | > 1000 nM | 35 nM | – | – | –
COc1cc(NC(=O)/C=C/c2c(C)cc(F)cc2C)ccc1-c1cnco1 | > 1000 nM | 75 nM | – | – | –
COc1cc(NC(=O)/C=C/c2ccc3ccccc3n2)ccc1-c1cnco1 | > 1000 nM | 630 nM | – | – | –
COc1cc(NC(=O)c2ccc(C(C)(C)C)o2)ccc1-c1cnco1 | > 1000 nM | 130 nM | – | – | –
COc1cc(NC(=O)c2occc2C)ccc1-c1cnco1 | > 1000 nM | > 1000 nM | – | – | –
COc1cc(NC(=O)/C=C/c2ccccc2)ccc1-c1cnco1 | > 1000 nM | 73 nM | – | – | –
COc1cc(NC(=O)/C=C/c2cccc(F)c2)ccc1-c1cnco1 | > 1000 nM | 200 nM | – | – | –
COc1cc(NC(=O)c2cc3ccccc3n2C)ccc1-c1cnco1 | – | 130 nM | 7700 nM | – | –
COc1cc(NC(=O)c2c[nH]c3ccccc23)ccc1-c1cnco1 | > 1000 nM | > 3000 nM | – | – | –
COc1cc(NC(=O)c2ccc3[nH]ccc3c2)ccc1-c1cnco1 | > 1000 nM | 630 nM | – | – | –
COc1cc(NC(=O)/C=C/c2ccccc2F)ccc1-c1cnco1 | > 1000 nM | 740 nM | – | – | –
COc1ccccc1/C=C/C(=O)Nc1ccc(-c2cnco2)c(OC)c1 | > 1000 nM | 110 nM | – | – | –
COc1cc(NC(=O)/C=C/c2cccnc2)ccc1-c1cnco1 | > 1000 nM | 210 nM | – | – | –
COc1cc(NC(=O)/C=C/c2ccco2)ccc1-c1cnco1 | – | 28 nM | 6600 nM | – | –
COc1cc(NC(=O)c2cc3ccccc3s2)ccc1-c1cnco1 | > 1000 nM | 170 nM | – | – | –
COc1cc(NC(=O)c2ccccc2)ccc1-c1cnco1 | > 1000 nM | – | – | 630 nM | –
COc1cc(NC(=O)/C=C/c2c[nH]c3ccccc23)ccc1-c1cnco1 | > 1000 nM | 410 nM | – | – | –
COc1cc(NC(=O)c2cccn2C)ccc1-c1cnco1 | > 1000 nM | 890 nM | – | – | –
COc1cc(NC(=O)c2ccc3c(c2)OCO3)ccc1-c1cnco1 | > 1000 nM | 330 nM | – | – | –
COc1cc(NC(=O)c2ccc(-c3ccccn3)s2)ccc1-c1cnco1 | > 1000 nM | 870 nM | – | – | –
COc1cc(NC(=O)c2ccco2)ccc1-c1cnco1 | > 1000 nM | 2500 nM | – | – | –
COc1cc(NC(=O)/C=C/c2cccc(Cl)c2)ccc1-c1cnco1 | > 1000 nM | 300 nM | – | – | –
COc1cc(NC(=O)Cc2ccccc2)ccc1-c1cnco1 | > 1000 nM | 970 nM | – | – | –
COc1cc(NC(=O)c2ccc(C)c(C)c2)ccc1-c1cnco1 | > 1000 nM | 260 nM | – | – | –
COc1cc(NC(=O)/C=C/c2ccc(F)cc2)ccc1-c1cnco1 | > 1000 nM | 120 nM | – | – | –
COc1cc(NC(=O)c2cc(C)c(C)o2)ccc1-c1cnco1 | > 1000 nM | 540 nM | – | – | –

Now from value to compound:

IC50 (CCRF-CEM [1]) | IC50 [2] | IC50 (CCRF-CEM [3]) | IC50 [4] | IC50 [5] | Compound
> 1000 nM | 210 nM | – | – | – | COc1cc(NC(=O)/C=C/c2ccc(C)cc2)ccc1-c1cnco1
> 1000 nM | 230 nM | – | – | – | COc1cc(NC(=O)/C=C/c2ccc(Cl)cc2)ccc1-c1cnco1
> 1000 nM | 590 nM | – | – | – | COc1cc(NC(=O)/C=C/c2cccc(C)c2)ccc1-c1cnco1
> 1000 nM | 210 nM | – | – | – | COc1cc(NC(=O)c2cc3ccccc3o2)ccc1-c1cnco1
– | 57 nM | 8700 nM | – | – | COc1cc(NC(=O)/C=C/c2ccncc2)ccc1-c1cnco1
> 1000 nM | > 1000 nM | – | – | – | COc1cc(NC(=O)c2[nH]nc3ccccc23)ccc1-c1cnco1
– | 110 nM | 8800 nM | – | – | COc1cc(NC(=O)c2ccc(C)s2)ccc1-c1cnco1
> 1000 nM | 66 nM | – | – | – | COc1cc(NC(=O)/C=C/c2cccs2)ccc1-c1cnco1
> 1000 nM | 60 nM | – | – | – | COc1cc(NC(=O)/C=C/c2ccccc2Cl)ccc1-c1cnco1
> 1000 nM | 110 nM | – | – | > 1000 nM | COc1cc(NC(=O)c2cc3ccccc3[nH]2)ccc1-c1cnco1
> 1000 nM | 960 nM | – | – | – | COc1ccccc1/C=C\C(=O)Nc1ccc(-c2cnco2)c(OC)c1
> 1000 nM | – | – | – | – | COc1cc(NC(=O)Nc2cccc(C)c2)ccc1-c1cnco1
> 1000 nM | 140 nM | – | – | – | COc1cc(NC(=O)c2cc3ccccn3c2)ccc1-c1cnco1
